Series [1] deals with Sigma non-opioid intracellular receptor 1 (Cavia porcellus, UniProt Q60492). Briefly: Displacement of [3H]-(+)-pentazocine from sigma-1 receptor in Dunkin Hartley guinea pig brain membranes after 180 mins by liquid scintillation counting analysis. Set-up: species or system Membrane. A general note: In a radioligand displacement assay an active substance lowers the binding of a labelled ligand.

Series [2] in a line: Displacement of [3H]-DTG from sigma-2 receptor in Dunkin Hartley guinea pig brain membrane after 120 mins by liquid scintillation counting analysis in presence of (+)-SKF10047. Set-up: species or system Cavia porcellus.
Series [3] is described as follows: Acute toxicity in po dosed Kun Ming mouse after 24 hrs. The series is classed as organism-based. The note with it: in vivo.
The next series is filed under the species Cavia porcellus. As to the kind of experiment: Selectivity ratio of Ki for Dunkin Hartley guinea pig brain sigma-2 receptor to Ki for Dunkin Hartley guinea pig brain sigma-1 receptor.
Series [4] has as its system Mus musculus. As to the kind of experiment: Antinociceptive activity in Kun Ming mouse pain model assessed as reduction in licking and biting time during phase-1 at 80 mg/kg, ip administered 15 mins prior to formalin challenge relative to vehicle-treated control. In kind it is functional. The note with it: route intraperitoneal. The method in brief:
(§1)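 Kun Ming mice (20 ± 2.0 g), 10–12 per group, given vehicle (30% PEG 400) or drug ip at 10 mL/kg 15 min before intraplantar formalin. Time spent licking or biting the injected paw scored at 0–5 min (phase I) and 15–45 min (phase II). Effect (%) = (LTV − LTD)/LTV × 100.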

Series [5] concerns Mus musculus. As to the kind of experiment: Antinociceptive activity in Kun Ming mouse pain model assessed as reduction in licking and biting time during phase-2 at 80 mg/kg, ip administered 15 mins prior to formalin challenge relative to vehicle-treated control. The series is classed as functional. The note with it: route intraperitoneal. The method in brief: as §1

Sequence of Sigma non-opioid intracellular receptor 1 (Q60492 whole entry): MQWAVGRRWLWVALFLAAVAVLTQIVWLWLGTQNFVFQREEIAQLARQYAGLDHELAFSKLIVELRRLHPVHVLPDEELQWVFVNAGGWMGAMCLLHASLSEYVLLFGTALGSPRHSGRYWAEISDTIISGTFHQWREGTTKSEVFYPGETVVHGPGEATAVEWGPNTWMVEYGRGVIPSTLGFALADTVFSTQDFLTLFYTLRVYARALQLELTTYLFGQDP

By Ki is commonly meant the equilibrium dissociation constant of an inhibitor or competing ligand from its target. Broadly, the LD50 is the dose at which mortality reaches 50%. In the case of `Cc1nc(-c2ccc(F)cc2)nc(OCCCN2CCCCC2)c1Cl`, the Ki in series [1] was found to be 0.00114 µM; in series [2], 1.33 µM. Also, the LD50 at 24 h in series [3] came to 884 mg/kg.
On to `Cc1nc(-c2ccc(F)c(F)c2)nc(OCCCN2CCCCC2)c1Cl`, for which the Ki in series [1] worked out at 0.00097 µM; in series [2] it was 0.943 µM.
Turning to `c1ccc(-c2nc(OCCCN3CCCC3)cc(C3CC3)n2)cc1`, the Ki in series [1] is 0.278 µM; in series [2], > 2 µM.
Turning to `Cc1cc(OCCCN2CCOCC2)nc(-c2ccccc2)n1`, the figures for the Ki in series [1] and in series [2] were 0.0363 µM and 0.949 µM, respectively. Also, the Ratio Ki in the series listed under Cavia porcellus stood at 26.1.
For `Cc1nc(C2CC2)nc(OCCCN2CCCCC2)c1Cl`, in that order: 0.0395 µM, 1.33 µM and 33.6.
`Cc1cc(OCCCN2CCN(c3ccccc3)CC2)nc(-c2ccccc2)n1`: the Ki in series [1] and in series [2] was > 2 µM each time.
As to `CCCc1cc(OCCCN2CCCCC2)nc(-c2ccccc2)n1`, the Ki in series [1] worked out at 0.0349 µM; in series [2] it was 1.46 µM. Besides, the Ratio Ki in the series filed under Cavia porcellus is 41.7.
As for `Cc1cc(OCCCN(C)C)nc(-c2ccccc2)n1`, the Ki was 0.0823 µM in series [1] and > 2 µM in series [2].
With `COc1cc(OCCCN2CCCC2)nc(-c2ccccc2)n1`, the Ki in series [1] came out at 0.0193 µM; in series [2], 0.892 µM. Also, the Ratio Ki in the series filed under Cavia porcellus came out at 46.2.
Regarding `Cc1ncnc(OCCCN2CCCCC2)c1Cl`, the Ki in series [1] amounted to 0.187 µM; in series [2] it was 1.1 µM. Moreover, the Ratio Ki in the series filed under Cavia porcellus turned out to be 5.9.
`COc1cc(OCCCN2CCCCC2)nc(-c2ccccc2)n1`: the Ki stood at 0.0193 µM in series [1] and 0.892 µM in series [2]. In addition, in the series listed under Cavia porcellus, the Ratio Ki is 46.2.
Consider `COc1ccc(-c2nc(C)c(Cl)c(OCCCN3CCCCC3)n2)cc1`, for which the Ki in series [2] is 1.29 µM. The Ratio Ki in the series filed under Cavia porcellus turned out to be 332.
For `Cc1ccc(-c2nc(C)c(Cl)c(OCCCN3CCCCC3)n2)cc1`, the Ki came to 0.00196 µM in series [1] and 1.55 µM in series [2]. In series [3], this molecule showed an LD50 at 24 h of 1680 mg/kg.
For `Cc1nc(-c2ccccc2)nc(OCCCN2CCCC2)c1C`, the Ki worked out at 0.0114 µM in series [1] and 1.28 µM in series [2]. Besides, in the series filed under Cavia porcellus, the Ratio Ki came out at 112.
Consider `Cc1cc(OCCN2CCOCC2)nn1-c1ccc2ccccc2c1`, for which the Time in the series with Mus musculus [4] amounted to 10.65 s; with Mus musculus [5], 33.16 s.
Regarding `Cc1cc(OCCN2CCOCC2)nc(-c2ccccc2)n1`, the Ki in series [1] and in series [2] was > 2 µM in each case.
For `CCN1CCN(CCCOc2cc(C)nc(-c3ccccc3)n2)CC1`, the Ki is 0.0306 µM in series [1] and 1.18 µM in series [2]. The Ratio Ki in the series filed under Cavia porcellus came out at 38.5.
`Cc1nc(-c2ccc(Cl)c(Cl)c2)nc(OCCCN2CCCCC2)c1Cl`: the Ki in series [1] was 0.0898 µM; in series [2], > 2 µM.
Regarding `c1ccc(-c2nc(OCCCN3CCCCC3)cc(C3CC3)n2)cc1`, the Ki was 0.253 µM in series [1] and > 2 µM in series [2].
As for `Cc1nc(-c2ccccc2)nc(OCCCN2CCCC2)c1Cl`, the Ki in series [1] amounted to 0.00402 µM; in series [2], 1.68 µM. Besides, the LD50 at 24 h in series [3] was > 2000 mg/kg.
Regarding `Cc1cc(OCCOCCN2CCOCC2)nc(-c2ccccc2)n1`, the Ki in series [1] stood at 0.422 µM; in series [2], 1.92 µM. The Ratio Ki in the series listed under Cavia porcellus was 4.6.
On to `Cc1cc(OCCCN2CCCN(C)CC2)nc(-c2ccccc2)n1`, for which the figures for the Ki in series [1] and in series [2] were 0.0187 µM and 1.29 µM, respectively. Also, in the series listed under Cavia porcellus, the Ratio Ki was found to be 69.2.
`CCCc1cc(OCCCN2CCCC2)nc(-c2ccccc2)n1`: the Ki is 0.0389 µM in series [1] and 1.4 µM in series [2]. In the series filed under Cavia porcellus, the Ratio Ki came out at 35.8.
For `CCN(CC)CCCOc1cc(C)nc(-c2ccccc2)n1`, in that order: 0.0471 µM, 1.32 µM and 28.
Consider `FC(F)(F)c1cc(OCCCN2CCCCC2)nc(-c2ccccc2)n1`, for which the Ki in series [1] is 0.0276 µM; in series [2] it was 1.33 µM. The Ratio Ki in the series listed under Cavia porcellus was 48.
Take `CC(C)c1cc(OCCCN2CCCCC2)nc(-c2ccccc2)n1`: the figures for the Ki in series [1] and in series [2] were 0.188 µM and 1.84 µM, respectively. Moreover, the Ratio Ki in the series filed under Cavia porcellus came to 9.7.
Consider `Cc1nc(-c2ccccc2)nc(OCCCN2CCCCC2)c1C`, for which the Ki was 0.00951 µM in series [1] and 1.22 µM in series [2]. Further, the Ratio Ki in the series listed under Cavia porcellus stood at 128.
For `FC(F)(F)c1cc(OCCCN2CCCC2)nc(-c2ccccc2)n1`, in that order: 0.0276 µM, 1.33 µM and 48.
For `Cc1cc(OCCCN2CCC(C)CC2)nc(-c2ccccc2)n1`, in that order: 0.0167 µM, 1.42 µM and 84.7.
Consider `Cc1nc(-c2ccccc2)nc(OCCCN2CCCC2)c1F`, for which the Ki amounted to 0.00351 µM in series [1] and 1.19 µM in series [2]. For the same molecule, in the series listed under Cavia porcellus, the Ratio Ki was 340.
As for `CCc1cc(OCCCN2CCCC2)nc(-c2ccccc2)n1`, the results for the Ki in series [1] and in series [2] were 0.0224 µM and 1.43 µM, respectively. Besides, the Ratio Ki in the series listed under Cavia porcellus turned out to be 63.8.
Take `Cc1cc(OC/C=C/CN2CCOCC2)nc(-c2ccccc2)n1`: the Ki in series [1] is 0.116 µM; in series [2], 1.45 µM. Also, in the series listed under Cavia porcellus, the Ratio Ki is 12.5.
In the case of `Cc1cc(OCCCCCCN2CCOCC2)nc(-c2ccccc2)n1`, the Ki in series [1] and in series [2] was > 2 µM throughout.
Consider `Cc1nc(-c2ccc3ccccc3c2)nc(OCCCN2CCCCC2)c1Cl`, for which the Ki was 0.102 µM in series [1] and > 2 µM in series [2].
Turning to `Cc1cc(OCCCN2CCC(O)CC2)nc(-c2ccccc2)n1`, the Ki in series [1] was 0.462 µM; in series [2] it was 1.76 µM. The Ratio Ki in the series filed under Cavia porcellus came to 3.8.
With `Cc1cc(OCC(O)CN2CCOCC2)nc(-c2ccccc2)n1` (centres undefined), the Ki in series [1] was found to be 0.486 µM; in series [2], 1.64 µM. Further, the Ratio Ki in the series listed under Cavia porcellus was determined as 3.4.
`Cc1nc(-c2ccccc2)nc(OCCCN2CCCCC2)c1Cl`: the Ki in series [1] came out at 0.00233 µM; in series [2], 1.65 µM. Moreover, in series [3], the LD50 at 24 h was found to be 440 mg/kg.
For the molecule `CCc1cc(OCCCN2CCCCC2)nc(-c2ccccc2)n1`, the Ki worked out at 0.0205 µM in series [1] and 1.14 µM in series [2]. Further, in the series filed under Cavia porcellus, the Ratio Ki worked out at 55.6.
Consider `CC(C)c1cc(OCCCN2CCCC2)nc(-c2ccccc2)n1`, for which the Ki came to 0.218 µM in series [1] and 1.09 µM in series [2]. In addition, the Ratio Ki in the series listed under Cavia porcellus is 5.
Turning to `Cc1cc(OCCCN2CC(C)CC(C)C2)nc(-c2ccccc2)n1` (centres undefined), the values for the Ki in series [1] and in series [2] were 0.0302 µM and 1.66 µM, respectively. Also, the Ratio Ki in the series listed under Cavia porcellus stood at 55.
As for `Cc1cc(OCCCN2CCN(C(=O)OC(C)(C)C)CC2)nc(-c2ccccc2)n1`, the Ki in series [1] and in series [2] was > 2 µM throughout.
On to `Cc1cc(OCCCN2CCCC2)nc(-c2ccccc2)n1`, for which the Ki in series [1] amounted to 0.0136 µM; in series [2], 1.25 µM. For the same molecule, the Ratio Ki in the series filed under Cavia porcellus stood at 92.1.
For `Cc1cc(OCCCN2CCNCC2)nc(-c2ccccc2)n1`, in that order: 0.151 µM, 1.21 µM and 8.
For the molecule `Cc1cc(OCCCN2CCC(=O)CC2)nc(-c2ccccc2)n1`, the Ki in series [1] turned out to be 0.319 µM; in series [2], 1.49 µM. The Ratio Ki in the series filed under Cavia porcellus amounted to 4.7.
For `c1ccc(-c2cc(OCCCN3CCCC3)nc(-c3ccccc3)n2)cc1`, the Ki in series [1] was 0.735 µM; in series [2], > 2 µM.
Turning to `Cc1cc(OCCCN2CCCCC2)nc(-c2ccccc2)n1`, the values for the Ki in series [1] and in series [2] were 0.0118 µM and 1.05 µM, respectively. In the series filed under Cavia porcellus, the Ratio Ki is 89.1.
As to `CCCN(CCC)CCCOc1cc(C)nc(-c2ccccc2)n1`, the Ki came to 0.0388 µM in series [1] and 1.07 µM in series [2]. Further, the Ratio Ki in the series listed under Cavia porcellus is 27.5.
Consider `c1ccc(-c2cc(OCCCN3CCCCC3)nc(-c3ccccc3)n2)cc1`, for which the figures for the Ki in series [1] and in series [2] were 0.966 µM and > 2 µM, respectively.
Consider `Cc1cc(OCCCCCN2CCOCC2)nc(-c2ccccc2)n1`, for which the Ki in series [1] is 0.389 µM; in series [2], > 2 µM.
Consider `Cc1cc(OCCCN2CCN(C)CC2)nc(-c2ccccc2)n1`, for which the Ki in series [1] came to 0.0227 µM; in series [2], 1.32 µM. Moreover, the Ratio Ki in the series listed under Cavia porcellus stood at 58.3.
With `Cc1nc(C)c(Cl)c(OCCCN2CCCCC2)n1`, the Ki in series [1] was determined as 0.0588 µM; in series [2], 1.08 µM. In the series listed under Cavia porcellus, the Ratio Ki came to 18.4.
Turning to `Cc1nc(-c2ccccc2)nc(OCCCN2CCCCC2)c1F`, the Ki in series [1] was found to be 0.00375 µM; in series [2], 1.36 µM. The Ratio Ki in the series filed under Cavia porcellus is 363.
As for `Cc1nc(-c2ccc(C(F)(F)F)cc2)nc(OCCCN2CCCCC2)c1Cl`, the Ki in series [1] was 0.00442 µM; in series [2], 1.78 µM. In series [3], this molecule had an LD50 at 24 h of 377 mg/kg.
Turning to `Cc1cc(OCCCCN2CCOCC2)nc(-c2ccccc2)n1`, the Ki in series [1] worked out at 0.0952 µM; in series [2] it was 1.07 µM. Also, in the series filed under Cavia porcellus, the Ratio Ki was found to be 11.2.
Regarding `Cc1cc(OCCCN2C(C)(C)CCCC2(C)C)nc(-c2ccccc2)n1`, the Ki in series [1] was 0.377 µM; in series [2] it was > 2 µM.

Values taken from ChEMBL document CHEMBL3351343, “Synthesis and biological evaluation of novel sigma-1 receptor antagonists based on pyrimidine scaffold as agents for treating neuropathic pain” (J Med Chem, 2014).
